GalR3 antag = GalR3 antagonists in HEK293 cells, primary screen, cell-based, fluorescence readout; inhibition, % at 3 µM; HEK293 GalR3-CNG cAMP membrane potential fluorescence; galR3 body fused to GalR1 C-terminus; actives 0.44% (n = 360,000); Galanin receptor type 3 (Homo sapiens), O60755; AID 651719, 2012;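 active = inhibition above the screen-wide average plus 3 SD, cut at about 13% in these data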;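 note: forskolin and galanin both at EC90 stimulate the cells; cAMP rise reported by CNG channel membrane potential dye signal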
TAAR1 antagonist = human TAAR1 antagonists, primary screen, Fluo-8 calcium fluorescence, CHO RD-HGA16 cells; inhibition, % at 3 µM; antagonist; Trace amine-associated receptor 1 (Homo sapiens), Q96RJ0; actives 1.5% (n = 360,000);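 active = inhibition above a per-plate cutoff, the mean inhibition of test compounds on that plate plus 3 SD, cut at about 49% in these data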
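Test system: RD-HGA16 CHO cells with stable hTAAR1 and Gα16 / Probe or stimulus: EC80 β-phenethylamine stimulus / Times: seeding 17-24 h prior, 75-min 37 °C, 30-min RT dye loading / Detection: Fluo-8 calcium-sensitive fluorescence / Read-out basis: % inhibition scaled between DMSO and EC80 PEA controls / Repeats: singlicate, one well per test compound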
TAAR1 ag = human TAAR1 agonists, primary screen, Fluo-8 calcium fluorescence, CHO RD-HGA16 cells | actives 0.99% (n = 360,000) | Trace amine-associated receptor 1 (Homo sapiens), Q96RJ0 | vehicle wells 0%, saturating PEA agonist 100% | activation, % at 3 µM;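 active = activation above the mean activation of all test compounds in the run plus 3 SD, cut at about 38% in these data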
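Assay system: CHO-derived RD-HGA16 cells with stable Gα16 and human TAAR1; timing: 17-24 h seeding, 75 min 37 °C dye, 30 min RT; read-out: % activation from peak over basal fluorescence ratio, DMSO-to-PEA scaled; measured by: kinetic Fluo-8 calcium fluorescence; benchmarks: low control DMSO, high control PEA (EC100); doses: 3 µM single concentration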
OX1R antag-1 = OX1R (HCRTR1) antagonists, primary screen, fluorescence, CHO/OX1R cells, Fluo-8 calcium, orexin A; Orexin/Hypocretin receptor type 1 (Homo sapiens), O43613; Fluo-8 calcium fluorescence; inhibition, % at 5 µM; actives 0.43% (n = 330,000); AID 434989, 2010;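 active = inhibition above its plate's threshold, mean inhibition of all tested compounds on the plate plus 3 SD, cut at about 37% in these data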
Target sequence (O43613 whole entry, looked up): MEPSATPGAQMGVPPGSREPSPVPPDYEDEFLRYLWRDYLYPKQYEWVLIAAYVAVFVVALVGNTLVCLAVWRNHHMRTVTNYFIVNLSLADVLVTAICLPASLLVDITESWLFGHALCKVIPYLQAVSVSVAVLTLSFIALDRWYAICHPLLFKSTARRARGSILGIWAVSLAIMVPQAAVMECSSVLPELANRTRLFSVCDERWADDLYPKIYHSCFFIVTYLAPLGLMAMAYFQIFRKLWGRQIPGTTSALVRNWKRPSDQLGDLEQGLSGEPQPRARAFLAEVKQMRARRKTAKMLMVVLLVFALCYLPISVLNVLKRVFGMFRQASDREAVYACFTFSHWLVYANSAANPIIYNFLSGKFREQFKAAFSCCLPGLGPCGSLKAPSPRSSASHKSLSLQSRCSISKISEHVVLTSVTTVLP
CHO parental Ca = ATP-evoked calcium signal inhibitors, parental CHO, primary screen, counter-screen for OX1R antagonist project, cell-based, fluorescence, Fluo-8 calcium dye; AID 463079, 2010; actives 0.63% (n = 330,000); inhibition, % at 5.6 µM; parental CHO-K1, ATP-induced calcium, Fluo-8 fluorescence;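 active = inhibition above that plate's mean sample inhibition plus 3 SD, cut at about 26% in these data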
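Test system: untransfected parental CHO cell line; also added: ATP stimulus; dosing: 5.6 µM, single dose; signal: calcium-sensitive Fluo-8 fluorescence; measure: percent inhibition of ATP-evoked calcium rise, normalized to controls; benchmarks: low control ATP plus DMSO, high control DMSO only; replication: one well per compound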
OX1R antag-2 = antagonists of human orexin 1 receptor (OX1R). AID 485270, 2010. OX1R-expressing cells, FRET antagonist read-out. actives 1.8% (n = 330,000). inhibition, % at 6.6 µM. Orexin/Hypocretin receptor type 1 (Homo sapiens), O43613; in the data active = inhibition mostly above about 38%, no sharp cut-off; inactive = mostly below about 40%
OX1R HTRF conf = OX1R (HCRTR1) antagonists, confirmation, cell-based, HTRF; OX1R-expressing cells, HTRF antagonist assay; actives 49% (n = 1,800); shares compounds with OX1R antag-2; inhibition, % at 6.6 µM; AID 492964, 2010; in the data active = inhibition above about 55%;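 note: CHO cells expressing OX1R stimulated with orexin A at about EC80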
CHO-K1 HTRF cnt = signal inhibition in parental CHO-K1 cells, counter-screen for OX1R antagonist project, cell-based, HTRF; inhibition, % at 6.6 µM; shares compounds with OX1R antag-2; HTRF counterscreen; actives 48% (n = 1,800); in the data active = inhibition above about 17%
Numbers stand for hits; n = inactive; x = no result given. An excerpt weighted towards active compounds, which were near 4.2% of everything screened.

SMILES | GalR3 antag | TAAR1 antagonist | TAAR1 ag | OX1R antag-1 | CHO parental Ca | OX1R antag-2 | OX1R HTRF conf | CHO-K1 HTRF cnt
CN1C(=O)c2cccc3c(Br)ccc(c23)C1=O | n | n | n | n | n | n | x | x
CCOC(=O)c1cc2c(=O)n3ccccc3nc2n(CC(C)C)c1=NC(=O)c1ccco1 | n | n | n | n | n | 117 | n | 40
Cc1ccc(S(=O)(=O)N2[C@@H](c3cccc(Cl)c3)C(C(=O)O)=CC[C@H]2c2ccc3c(c2)OCO3)cc1 | n | n | n | n | n | 83 | 87 | n
O=C(Nc1ccc(O)c(-c2nc3ccccc3s2)c1)C1=COCCO1 | n | n | n | n | n | 88 | n | n
O=C1c2ccccc2C(=O)N1CCCCSc1nnc(-c2ccc(OC(F)F)cc2)o1 | n | n | n | n | n | n | x | x
Cn1nc(C(=O)NCc2ccc(F)cc2)c2ccccc2c1=O | n | n | n | n | n | n | x | x
CCOc1ccc(NC(=O)CNS(=O)(=O)c2c(C)cc(C)cc2C)cc1 | n | n | n | n | n | 82 | 62 | n
O=C(COC(=O)c1ccc[n+]([O-])c1)Nc1ccccc1OC(F)F | n | n | n | n | n | n | x | x
COc1ccc2c(C)cc(SCC(=O)NC3CCCC3)nc2c1 | n | n | n | n | n | n | x | x
Cc1ccc(CS(=O)(=O)CCC(=O)NCCc2ccccc2)cc1 | n | n | n | n | n | n | x | x
COc1cccc(-c2nnc(SCC(=O)Nc3ccc4c(c3)OCCO4)n2Cc2ccco2)c1 | n | n | n | n | n | 78 | n | n
COc1ccc(NC(=O)CN(C)C(=O)CCSc2ccc(F)cc2)cc1 | n | n | n | x | x | x | x | x
COc1cccc(/C=N/NC(=O)c2c(-c3ccccc3)noc2C)c1O | n | n | n | n | n | 98 | n | n
CC(=O)Nc1cccc(NC(=S)Nc2cccc(Cl)c2C)c1 | n | n | n | n | n | n | x | x
Cc1nn(C)cc1/C=N/NC(=O)c1ccc2c(c1)OCO2 | n | n | n | n | n | 83.4 | n | n
COc1ccc(O)c(C(=O)c2cc(C#N)c(=O)n(-c3c(C)n(C)n(-c4ccccc4)c3=O)c2)c1 | n | n | n | n | n | n | x | x
CCOC(=O)C1(CCc2ccccc2)CCN(C(=O)C2=C(C)OCCO2)CC1 | n | n | n | n | n | n | x | x
COc1ccccc1C(=O)Nc1sc2c(c1C(N)=O)CCCC2 | n | n | n | n | n | 79 | 69 | n
O=C(N/N=C/c1ccc([N+](=O)[O-])cc1)c1ccc2nc[nH]c2c1 | n | n | n | n | n | 114 | n | 41
O=C(N/N=C/c1cc([N+](=O)[O-])ccc1N1CCNCC1)c1ccc([N+](=O)[O-])cc1 | n | n | n | n | n | 78 | n | 69
COc1ccc2cc3cc(C(=O)NCCCN4CCOCC4)oc3nc2c1 | n | n | n | n | n | 135 | 56 | 35
CC(C)C[C@@H](CSc1ccccc1)N1CCN(CCc2ccccc2)CCC1=O | n | n | n | n | n | n | x | x
